Experimental data from PMC5760799 (Journal of Pharmaceutical Analysis, 2011).
Ends that are not written are not given here.

Experiments:
[1] = Pharmacokinetic study of PSN-1 in rats after intravenous administration; assay type: in vivo; details: male, Wister, rat, plasma, 3 mg/kg
Method in brief: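 Six male Wister rats (220–250 g), fasted overnight, received a single iv dose of 3.0 mg/kg. About 0.5 mL of blood was drawn from the ocular vein from 0 to 8 h, with time points split between two groups of three rats. Blood was heparinised, spun at 890g for 10 min and plasma held at –20 °C. Plasma was then precipitated with acetonitrile/0.2% formic acid with thymopentin IS and run by UPLC-MS/MS (SRM). Non-compartmental analysis; mean±SD.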

[2] = Stability of PSN-1 in rat plasma; assay type: in vitro ADME; details: UPLC-MS/MS, n=6

FLSLIPHIVSGVASIAKHF-NH2 [PSN-1]
AUC(0-inf) [1]: 1760 ± 404 ng·h/mL
AUC(0-t) [1]: 1660 ± 356 ng·h/mL
Cmax [1]: 1290 ± 340 ng/mL
Tmax [1]: 1.02 min
Vd [1]: 5.23 ± 0.84 L/kg
clearance [1]: 29.7 mL/min/kg
half-life [1]: 2.08 ± 0.31 h
Accuracy (RE) ([2]; long term, −20 °C for 10 days, added 0.05 μg/mL): −4.9%
Accuracy (RE) ([2]; long term, −20 °C for 10 days, added 0.2 μg/mL): −10.1%
Accuracy (RE) ([2]; long term, −20 °C for 10 days, added 1.6 μg/mL): −1.8%
Accuracy (RE) ([2]; short term, room temperature for 4 h before processing, added 0.05 μg/mL): 5.2%
Accuracy (RE) ([2]; short term, room temperature for 4 h before processing, added 0.2 μg/mL): −5.5%
Accuracy (RE) ([2]; short term, room temperature for 4 h before processing, added 1.6 μg/mL): −5.3%
Accuracy (RE) ([2]; three freeze–thaw cycles (−20 to 25 °C), added 0.05 μg/mL): −0.8%
Accuracy (RE) ([2]; three freeze–thaw cycles (−20 to 25 °C), added 0.2 μg/mL): 3.4%
Accuracy (RE) ([2]; three freeze–thaw cycles (−20 to 25 °C), added 1.6 μg/mL): −1.3%
